Laboratory results from ChEMBL document CHEMBL3994580, “A novel class of α-glucosidase and HMG-CoA reductase inhibitors from Ganoderma leucocontextum and the anti-diabetic properties of ganomycin I in KK-Ay mice” (Eur J Med Chem, 2017).
The source made the active and inactive calls. No cut-off for these calls is given here.

What was measured:
[1] = target: T1, 3-hydroxy-3-methylglutaryl-coenzyme A reductase (Sus scrofa, UniProt Q1W675); experiment: (§1) Inhibition of HMG-CoA reductase in pig liver microsomes using HMG-CoA as substrate preincubated for 5 mins followed by NADPH addition measured after 15 mins by colorimetric method
T1 sequence (Q1W675 whole entry): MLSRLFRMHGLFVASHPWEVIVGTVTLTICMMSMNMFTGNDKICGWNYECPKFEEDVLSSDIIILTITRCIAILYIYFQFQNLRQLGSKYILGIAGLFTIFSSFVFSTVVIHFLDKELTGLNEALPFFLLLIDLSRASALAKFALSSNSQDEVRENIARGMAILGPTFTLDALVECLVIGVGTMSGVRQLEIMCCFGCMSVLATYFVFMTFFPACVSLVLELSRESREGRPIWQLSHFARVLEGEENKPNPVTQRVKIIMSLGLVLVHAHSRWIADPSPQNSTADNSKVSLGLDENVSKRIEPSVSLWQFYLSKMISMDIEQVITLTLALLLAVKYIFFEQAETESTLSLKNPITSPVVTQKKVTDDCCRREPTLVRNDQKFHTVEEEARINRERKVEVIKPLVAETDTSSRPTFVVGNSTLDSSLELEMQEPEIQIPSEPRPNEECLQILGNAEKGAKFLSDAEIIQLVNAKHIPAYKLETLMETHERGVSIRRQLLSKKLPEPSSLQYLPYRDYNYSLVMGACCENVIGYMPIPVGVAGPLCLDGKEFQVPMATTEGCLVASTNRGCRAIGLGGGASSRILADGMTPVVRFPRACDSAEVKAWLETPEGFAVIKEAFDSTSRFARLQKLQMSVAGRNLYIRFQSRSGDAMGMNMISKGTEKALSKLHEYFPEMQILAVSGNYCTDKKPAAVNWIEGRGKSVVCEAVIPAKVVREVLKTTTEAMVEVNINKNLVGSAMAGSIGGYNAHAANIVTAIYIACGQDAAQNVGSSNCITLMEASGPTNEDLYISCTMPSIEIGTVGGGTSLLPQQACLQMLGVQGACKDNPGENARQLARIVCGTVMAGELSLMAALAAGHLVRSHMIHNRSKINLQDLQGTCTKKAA
Outline: (§2)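 HMG-CoA reductase activity followed by absorbance at 340 nm. Blank had potassium phosphate buffer instead of enzyme, and control had buffer instead of compound. Percent inhibition calculated from blank-corrected OD.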

[2] = target: T2, 3-hydroxy-3-methylglutaryl-coenzyme A reductase (Sus scrofa) (UniProt Q1W675); experiment: as §1; outline: as §2
T2 sequence (whole entry): T1 sequence (Q1W675 whole entry)

[3] = test system: Saccharomyces cerevisiae; experiment: Non-competitive inhibition of baker's yeast alpha-glucosidase using varying levels of p-nitrophenyl alpha-D-glucopyranoside as substrate preincubated for 10 mins followed by substrate addition measured for 15 mins by Lineweaver-Burk plot analysis
Outline: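 Kinetics with inhibitor at 0.3 to 1 μM against α-glucosidase. pNPG at 2, 4, 6 and 8 μM. Initial velocities measured with and without inhibitor, and inhibition type assigned from Michaelis-Menten and Lineweaver-Burk plots.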

[4] = Inhibition of alpha-glucosidase in rat small intestinal mucosa assessed as reduction in glucose production using p-nitrophenyl alpha-D-glucopyranoside as substrate measured after 40 mins by glucose oxidase assay
Outline: (§3)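 Rat small intestinal mucosa enzyme. Compound in DMSO mixed with substrate (maltose, sucrose or pNPG) and enzyme in 0.1 M phosphate buffer pH 6.9, incubated 40 min. Glucose released measured by glucose oxidase kit at 550 nm. Blank lacked enzyme, control lacked compound. Percent inhibition calculated from blank-corrected OD.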

[5] = Inhibition of maltase in rat small intestinal mucosa assessed as reduction in glucose production using maltose as substrate measured after 40 mins by glucose oxidase assay; outline: as §3
[6] = target: Sucrase-isomaltase, intestinal (Rattus norvegicus, UniProt P23739); experiment: Inhibition of sucrase in rat small intestinal mucosa assessed as reduction in glucose production using sucrose as substrate measured after 40 mins by glucose oxidase assay; outline: as §3
Chain of Sucrase-isomaltase, intestinal (P23739 1-1013 limits assumed): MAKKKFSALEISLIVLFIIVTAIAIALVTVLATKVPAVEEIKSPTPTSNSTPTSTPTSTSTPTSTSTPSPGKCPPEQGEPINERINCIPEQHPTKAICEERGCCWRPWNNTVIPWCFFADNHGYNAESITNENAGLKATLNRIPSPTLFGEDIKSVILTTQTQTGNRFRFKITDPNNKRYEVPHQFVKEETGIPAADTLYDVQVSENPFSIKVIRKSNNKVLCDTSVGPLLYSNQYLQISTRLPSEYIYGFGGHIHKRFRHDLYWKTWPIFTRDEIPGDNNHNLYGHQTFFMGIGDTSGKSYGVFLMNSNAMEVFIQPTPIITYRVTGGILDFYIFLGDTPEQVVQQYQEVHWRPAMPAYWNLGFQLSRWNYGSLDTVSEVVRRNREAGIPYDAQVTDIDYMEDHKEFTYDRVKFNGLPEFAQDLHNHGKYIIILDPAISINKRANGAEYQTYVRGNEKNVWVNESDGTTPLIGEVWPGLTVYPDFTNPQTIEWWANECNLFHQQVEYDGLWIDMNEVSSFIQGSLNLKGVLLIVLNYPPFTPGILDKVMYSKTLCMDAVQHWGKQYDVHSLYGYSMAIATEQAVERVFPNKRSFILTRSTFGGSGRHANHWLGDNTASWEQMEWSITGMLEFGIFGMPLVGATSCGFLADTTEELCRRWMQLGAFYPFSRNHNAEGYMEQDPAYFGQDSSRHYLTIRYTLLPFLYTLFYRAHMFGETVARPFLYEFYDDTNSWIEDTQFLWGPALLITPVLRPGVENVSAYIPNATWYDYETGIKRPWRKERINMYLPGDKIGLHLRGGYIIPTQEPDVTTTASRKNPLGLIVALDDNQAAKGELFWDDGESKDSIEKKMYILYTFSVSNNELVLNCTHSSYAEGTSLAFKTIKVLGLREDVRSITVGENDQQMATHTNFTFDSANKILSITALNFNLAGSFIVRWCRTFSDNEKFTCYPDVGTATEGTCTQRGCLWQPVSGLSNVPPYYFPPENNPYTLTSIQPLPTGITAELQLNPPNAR
Chain of Sucrase-isomaltase, intestinal (P23739 1014-1841 limits assumed): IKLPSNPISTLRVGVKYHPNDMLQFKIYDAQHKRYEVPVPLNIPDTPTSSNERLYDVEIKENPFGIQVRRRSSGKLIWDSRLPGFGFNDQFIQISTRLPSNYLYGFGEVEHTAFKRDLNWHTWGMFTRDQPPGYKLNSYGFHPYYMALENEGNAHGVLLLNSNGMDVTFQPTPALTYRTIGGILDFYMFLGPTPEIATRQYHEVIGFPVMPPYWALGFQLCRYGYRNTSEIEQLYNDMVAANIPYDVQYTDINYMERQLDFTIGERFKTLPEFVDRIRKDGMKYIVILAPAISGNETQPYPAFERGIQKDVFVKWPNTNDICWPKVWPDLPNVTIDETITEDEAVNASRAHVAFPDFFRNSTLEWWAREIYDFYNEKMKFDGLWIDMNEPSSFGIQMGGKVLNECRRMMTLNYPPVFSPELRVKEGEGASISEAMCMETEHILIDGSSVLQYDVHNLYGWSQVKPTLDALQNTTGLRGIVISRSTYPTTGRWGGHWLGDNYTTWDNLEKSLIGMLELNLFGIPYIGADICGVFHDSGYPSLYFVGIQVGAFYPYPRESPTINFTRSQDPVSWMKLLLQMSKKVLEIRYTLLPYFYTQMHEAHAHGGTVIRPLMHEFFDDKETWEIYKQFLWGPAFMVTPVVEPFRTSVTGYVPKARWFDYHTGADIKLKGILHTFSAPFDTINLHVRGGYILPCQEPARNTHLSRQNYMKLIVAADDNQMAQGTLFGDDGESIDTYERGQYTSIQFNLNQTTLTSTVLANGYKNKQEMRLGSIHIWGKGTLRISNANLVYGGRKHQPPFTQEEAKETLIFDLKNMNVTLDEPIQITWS

[7] = Inhibition of baker's yeast alpha-glucosidase using p-nitrophenyl alpha-D-glucopyranoside as substrate preincubated for 10 mins followed by substrate addition measured for 15 mins; parameters: species or system Saccharomyces cerevisiae
Outline: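 Baker's yeast α-glucosidase with pNPG, read at 405 nm. Control contained phosphate buffer in place of compound, and blank contained buffer in place of enzyme.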

[8] = test system: Mus musculus; experiment: Antidiabetic activity in KK-Ay diabetic mouse model assessed as reduction in blood glucose level at 10 mg/kg/day administered via oral gavage once daily measured on day 19 at 30 to 60 mins post insulin challenge by insulin tolerance test; assay type: functional, organism-based
Outline: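 ITT on day 19 of treatment: after 4 h fasting, insulin 0.6 U·kg-1 given intraperitoneally. Glycaemia was sampled from the tail tip before and at set times after injection, and the AUC was computed. Mean ± SEM, n = 8.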

[9] = test system: Mus musculus; experiment: Antidiabetic activity in KK-Ay diabetic mouse model assessed as reduction in free diet blood glucose level at 10 mg/kg/day administered via oral gavage once daily measured on day 3 post dose; assay type: functional, organism-based
Outline: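 Non-fasted (free diet) blood glucose was tracked serially in high-fat-fed KK-Ay mice given daily gavage doses (1 or 5 mg/kg; rosiglitazone 10 mg/kg). Mean ± SEM, n = 8.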

[10] = test system: Mus musculus; experiment: Hypolipidemic activity in KK-Ay diabetic mouse model assessed as reduction in serum NEFA level at 10 mg/kg/day administered via oral gavage once daily for 21 days; assay type: functional, organism-based
Outline: (§4)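 Male KK-Ay mice (8 weeks old) on high-fat diet with water ad libitum, dosed by gavage once daily for 21 days (1 or 5 mg/kg test; rosiglitazone 10 mg/kg); female C57BL/6J mice as normal controls. Blood collected at study end. Serum lipids, insulin and glucose measured per cited method. ISI calculated from fasting blood glucose and fasting insulin. Mean ± SEM, n = 7-8.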

[11] = test system: Mus musculus; experiment: Antidiabetic activity in KK-Ay diabetic mouse model assessed as reduction in serum insulin level at 10 mg/kg/day administered via oral gavage once daily for 21 days; assay type: functional, organism-based; outline: as §4
[12] = test system: Mus musculus; experiment: Hypolipidemic activity in KK-Ay diabetic mouse model assessed as reduction in serum total cholesterol level at 10 mg/kg/day administered via oral gavage once daily for 21 days; assay type: functional, organism-based; outline: as §4
[13] = test system: Mus musculus; experiment: Antidiabetic activity in KK-Ay diabetic mouse model assessed as reduction in HbA1C level at 10 mg/kg/day administered via oral gavage once daily for 21 days; assay type: functional, organism-based
[14] = test system: Mus musculus; experiment: Decrease in size of adipocytes in abdominal white adipose tissue in KK-Ay diabetic mouse model at 10 mg/kg/day administered via oral gavage once daily for 21 days by haematoxylin and eosin staining based microscopic or morphometric method; assay type: functional, organism-based
Outline: (§5)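 At study end, liver and abdominal white adipose tissue were fixed in 10% formaldehyde PBS (pH 7.4), paraffin-embedded, sectioned and stained with haematoxylin/eosin. Sections were assessed by microscopy or morphometry at 20×.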

[15] = test system: Mus musculus; experiment: Toxicity in KK-Ay diabetic mouse model assessed as changes in body weight at 10 mg/kg/day administered via oral gavage once daily for 21 days measured every 3 days during compound dosing; assay type: organism-based; conditions: in vivo
Outline: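 In high-fat-fed KK-Ay mice gavaged once daily for 21 days, individual body weight and cage food consumption were recorded every 3 days. Mean ± SEM, n = 8.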

[16] = test system: Mus musculus; experiment: Antidiabetic activity in KK-Ay diabetic mouse model assessed as reduction in blood glucose level after 4 hrs fasting at 10 mg/kg/day administered via oral gavage once daily measured on day 3 post dose; assay type: functional, organism-based
Outline: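 KK-Ay mice on high-fat diet, gavaged once daily (1 or 5 mg/kg; rosiglitazone 10 mg/kg). Blood glucose monitored sequentially after 4 h fasting. Mean ± SEM, n = 8, compared with the KK-Ay model group.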

[17] = test system: Mus musculus; experiment: Hypoglycemic activity in KK-Ay diabetic mouse model assessed as increase in liver hepatic glycogen level at 10 mg/kg/day administered via oral gavage once daily for 4 weeks; assay type: functional, organism-based
[18] = test system: Mus musculus; experiment: Decrease in hepatocyte hypertrophy in KK-Ay diabetic mouse model at 10 mg/kg/day administered via oral gavage once daily for 21 days by haematoxylin and eosin staining based microscopic or morphometric method; assay type: functional, organism-based; outline: as §5
[19] = test system: Mus musculus; experiment: Antidiabetic activity in KK-Ay diabetic mouse model assessed as increase in insulin sensitivity index at 10 mg/kg/day administered via oral gavage once daily for 21 days; assay type: functional, organism-based; outline: as §4
[20] = test system: Mus musculus; experiment: Hypolipidemic activity in KK-Ay diabetic mouse model assessed as reduction in serum triglyceride level at 10 mg/kg/day administered via oral gavage once daily for 21 days; assay type: functional, organism-based; outline: as §4
[21] = test system: Mus musculus; experiment: Effect on serum AST level in KK-Ay diabetic mouse model at 10 mg/kg/day administered via oral gavage once daily for 21 days; assay type: functional, organism-based; outline: as §4
[22] = test system: Mus musculus; experiment: Decrease in lipid droplet accumulation in liver in KK-Ay diabetic mouse model at 10 mg/kg/day administered via oral gavage once daily for 21 days by haematoxylin and eosin staining based microscopic or morphometric method; assay type: functional, organism-based; outline: as §5
[23] = test system: Mus musculus; experiment: Antidiabetic activity in KK-Ay diabetic mouse model assessed as reduction in blood glucose level at 10 mg/kg/day administered via oral gavage once daily for 21 days measured at 30 to 60 mins post glucose challenge by oral glucose tolerance test; assay type: functional, organism-based
Outline: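 OGTT on day 21 of daily gavage dosing in KK-Ay mice. Blood glucose read at time points including 30 and 60 min, and the AUC was calculated. Mean ± SEM, n = 8.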

IC50 [1]	inhibition [2]	inhibition [3]	IC50 [4]	IC50 [5]	IC50 [6]	IC50 [7]	Structure (SMILES)	further results
29.3 µM	Dose-dependent effect	Active	5.9 µM	17.8 µM	35.5 µM	1.6 µM	CC(C)=CCC/C(C)=C/CC/C(=C/Cc1cc(O)ccc1O)C(=O)O [GANOMYCIN B]	
> 100 µM		Active	61.2 µM	46.2 µM	> 100 µM	32.1 µM	CC(C)=CCC/C(C)=C/CCC(CC(=O)c1cc(O)ccc1O)C(=O)O (stereo unspecified) [FORNICIN C]	
> 100 µM		Active	3.6 µM	45.8 µM	> 100 µM	6.3 µM	C/C1=C/CC/C(=C/Cc2cc(O)ccc2O)C(=O)OC(C)(C)[C@H](O)CC1	
45.2 µM	Dose-dependent effect	Active	6.4 µM	18.1 µM	> 100 µM	3.2 µM	CC(C)=CCC/C(C)=C/CC/C(=C/C(=O)c1cc(O)ccc1O)C(=O)O	
							CN(CCOc1ccc(CC2SC(=O)NC2=O)cc1)c1ccccn1 (stereo unspecified) [ROSIGLITAZONE]	Activity [8]: Active; Activity [9]: Active; Activity [10]: Active; Activity [11]: Active; Activity [12]: Active; Activity [13]: Active; Activity [14]: Active; Activity [15]: Toxic; Activity [16]: Active; Activity [17]: inactive; Activity [18]: inactive; Activity [19]: Active; Activity [20]: Active; Activity [21]: inactive; Activity [22]: inactive; Activity [23]: Active
						273 µM	C[C@H]1O[C@H](O[C@H]2[C@H](O)[C@@H](O)[C@@H](O[C@H]3[C@H](O)[C@@H](O)C(O)O[C@@H]3CO)O[C@@H]2CO)[C@H](O)[C@@H](O)[C@@H]1N[C@H]1C=C(CO)[C@@H](O)[C@H](O)[C@H]1O (stereo partly specified) [ACARBOSE]	
> 100 µM		Active	15.8 µM	80.1 µM	> 100 µM	12.7 µM	C/C(C=O)=C\CC/C(C)=C/CCC1=C[C@H](c2cc(O)ccc2O)OC1=O	
56.9 µM	Dose-dependent effect	Active	15.8 µM	23.8 µM	> 100 µM	10.2 µM	COC1(c2cc(O)ccc2O)C=C(CC/C=C(\C)CC/C=C(\C)C=O)C(=O)O1 (stereo unspecified)	
> 100 µM			> 100 µM	> 100 µM	> 100 µM	> 100 µM	CC(C)=CCC/C(C)=C/CC/C(=C\Cc1cc(O)ccc1O)C(=O)O	
